Experimental data: ChEMBL document CHEMBL1129359, “Alkyl and alkoxyethyl antineoplastic phospholipids” (J Med Chem, 1996)
≈ marks a conversion by molar mass, not a printed value. Calls of active or inactive are those of the source. The calls are words filed in the database; no cut-off is given here.

Legend:
[1] = molecular target: Cyclin-dependent kinase 1 (starfish); assay: Inhibition of Cell division cycle 2 (cdc2) kinase
[2] = molecular target: T1, M-phase inducer phosphatase 1 (Homo sapiens, UniProt P30304); assay: Inhibition of Cell division cycle 25 (Cdc25) phosphatase
T1 sequence (P30304 whole entry): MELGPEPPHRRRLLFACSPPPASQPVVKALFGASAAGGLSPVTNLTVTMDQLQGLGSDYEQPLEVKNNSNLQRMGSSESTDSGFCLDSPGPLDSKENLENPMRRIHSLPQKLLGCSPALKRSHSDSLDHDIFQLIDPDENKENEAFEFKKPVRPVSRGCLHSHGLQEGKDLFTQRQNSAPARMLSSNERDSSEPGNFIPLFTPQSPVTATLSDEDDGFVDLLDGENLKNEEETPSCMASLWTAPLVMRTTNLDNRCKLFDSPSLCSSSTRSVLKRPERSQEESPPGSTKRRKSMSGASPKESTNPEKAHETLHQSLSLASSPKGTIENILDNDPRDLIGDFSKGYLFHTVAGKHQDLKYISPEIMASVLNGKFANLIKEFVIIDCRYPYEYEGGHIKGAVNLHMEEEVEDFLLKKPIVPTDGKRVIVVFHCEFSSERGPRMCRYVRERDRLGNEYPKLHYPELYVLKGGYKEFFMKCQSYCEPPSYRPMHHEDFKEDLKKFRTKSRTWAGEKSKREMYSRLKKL
Procedure, shortened: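 Enzyme is GST-human cdc25A fusion expressed in E. coli and purified on glutathione-agarose. Enzyme and DTT in Tris buffer are preincubated 15 min at 37 °C. The reaction starts with p-nitrophenyl phosphate (500 mM stock) and runs 60 min at 37 °C. Absorbance is read at 405 nm, and the no-enzyme blank is subtracted.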

[3] = system: panel of six human tumor xenografts (Homo sapiens); assay: In vitro cytotoxicity in six human tumor xenografts.
[4] = In vitro cytotoxic effect in 0 of 6 human tumor xenografts; format: functional
Procedure, shortened: (§1)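 Double-layer soft-agar clonogenic assay. Tumor cells come from human tumor xenografts serially passaged in nude mice. Cells are dispersed with collagenase 0.05%, DNase 0.07% and hyaluronidase 0.1% (37 °C, 30 min), sieved, and viability is checked by trypan blue. 20 000–200 000 cells go in 0.4% agar over a 0.7% agar base in IMDM with 20% FCS. Drug is overlaid continuously for at least 1 week.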

[5] = system: CXF1103; assay: In vitro cytotoxicity against human tumor xenograft CXF 1103 colorectal adenocarcinoma; format: functional
Procedure, shortened: as §1

[6] = system: RXF 423; assay: In vitro cytotoxicity against human tumor xenograft RXF 423 renal cancer; format: functional
Procedure, shortened: as §1

[7] = system: LXFS538; assay: In vitro cytotoxicity against human tumor xenograft LXFS 538 small cell lung carcinoma; format: functional
Procedure, shortened: as §1

[8] = In vitro cytotoxic effect in 4 of 6 human tumor xenografts, LXFL, LXFS, MEXF and OVXF; format: functional
Procedure, shortened: as §1

[9] = system: MEXF989; assay: In vitro cytotoxicity against human tumor xenograft MEXF 989 melanoma; format: functional
Procedure, shortened: as §1

[10] = system: OVXF1023 cell line; assay: In vitro cytotoxicity against human tumor xenograft OVXF1023 ovarian adenocarcinoma; format: functional
Procedure, shortened: as §1

[11] = system: LXFL 529; assay: In vitro cytotoxicity against human tumor xenograft LXFL 529 Nonsmall cell lung carcinoma; format: functional
Procedure, shortened: as §1

[12] = system: LXFL 529/ LXFS 538; assay: In vitro cytotoxicity in nonsmall cell lung carcinoma cell line LXFL 529 and small cell lung carcinoma cell line LXFS 538 human tumor xenografts.; format: functional
Procedure, shortened: as §1

[13] = In vitro cytotoxic effect in 1 of 6 human tumor xenografts, LXFS; format: functional
Procedure, shortened: as §1

[14] = In vitro cytotoxic effect in 1 of 6 human tumor xenografts, RXF; format: functional
Procedure, shortened: as §1

[15] = In vitro cytotoxic effect in 3 of 6 human tumor xenografts, LXFS, MEXF and RXF; format: functional
Procedure, shortened: as §1

[16] = In vitro cytotoxic effect in 2 of 6 human tumor xenografts, LXFE and RXF; format: functional; settings: in the assay text read “LXFL” for “LXFE”
Procedure, shortened: as §1

[17] = In vitro cytotoxic effect in 2 of 6 human tumor xenografts, LXFL and LXFS; format: functional
Procedure, shortened: as §1

[18] = In vitro cytotoxic effect in 2 of 6 human tumor xenografts, LXFS and RXF; format: functional
Procedure, shortened: as §1

Row | IC50 [2] | SMILES | Mean IC70 [3] | IC70 [5] | IC70 [6] | IC70 [7] | IC70 [9] | IC70 [10] | IC70 [11] | Mean IC70 [12] | other results
1 | 490 µM | CCCCCCCCCCCCCCOP(=O)([O-])OCC[N+]1(C)CCCCC1 | >10 µg/mL |  |  |  |  |  |  |  | IC50 [1]: > 1000 µM; NA [4]: inactive
2 | 460 µM | CCCCCCCCCCCCCCCCOP(=O)([O-])OCC[N+]1(C)CCCCC1 | 5.6 µg/mL | > 10 µg/mL | 10 µg/mL (≈ 22.3 µM) | 1.9 µg/mL (≈ 4.23 µM) | 4.64 µg/mL (≈ 10.4 µM) | 7.8 µg/mL (≈ 17.4 µM) | 4.33 µg/mL (≈ 9.67 µM) |  | Cytotoxicity [8]: Weak activity
3 | 610 µM | CCCCCCCCCCCCOCCOP(=O)([O-])OCC[N+]1(C)CCOCC1 |  |  |  |  |  |  |  | >10 µg/mL | Cytotoxicity [13]: Weak activity
4 | 300 µM | CCCCCCCCCCCCCCOCCOP(=O)([O-])OCC[N+]1(C)CCCCC1 |  |  |  |  |  |  |  | >10 µg/mL | Cytotoxicity [13]: Weak activity
5 | 290 µM | CCCCCCCCCCCCCCOP(=O)([O-])OCC[N+]1(C)CCOCC1 | >10 µg/mL |  |  |  |  |  |  |  | Cytotoxicity [14]: Weak activity
6 | 1000 µM | CCCCCCCCCCCCCCCCOCCOP(=O)([O-])OCC[N+]1(C)CCOCC1 |  | > 10 µg/mL | 4.76 µg/mL (≈ 9.64 µM) | 5.12 µg/mL (≈ 10.4 µM) | 8.76 µg/mL (≈ 17.7 µM) | > 10 µg/mL | 10.4 µg/mL (≈ 21 µM) | 7.8 µg/mL | Cytotoxicity [15]: Weak activity
7 | 500 µM | CCCCCCCCCCCCOP(=O)([O-])OCC[N+]1(C)CCOCC1 | >10 µg/mL |  |  |  |  |  |  |  | NA [4]: inactive
8 | 40 µM | CCCCCCCCCCCCCCCCOP(=O)([O-])OCC[N+]1(C)CCOCC1 | >10 µg/mL |  |  |  |  |  |  |  | Cytotoxicity [14]: Weak activity
9 | > 1000 µM | CCCCCCCCCCCCOP(=O)([O-])OCC[N+]1(C)CCCCC1 | >10 µg/mL |  |  |  |  |  |  |  | Cytotoxicity [13]: Weak activity
10 | 25 µM | CCCCCCCCCCCCCCCCOP(=O)([O-])OCC[N+](C)(C)C [MILTEFOSINE] | 8 µg/mL | > 10 µg/mL | 2.75 µg/mL (≈ 6.76 µM) | > 10 µg/mL | > 10 µg/mL | > 10 µg/mL | 9.57 µg/mL (≈ 23.5 µM) |  | Cytotoxicity [16]: Weak activity
11 | 100 µM | CCCCCCCCCCCCCCCCOCCOP(=O)([O-])OCC[N+]1(C)CCCCC1 |  | > 10 µg/mL | 10 µg/mL (≈ 20.3 µM) | 4.54 µg/mL (≈ 9.23 µM) | > 10 µg/mL | > 10 µg/mL | 5.38 µg/mL (≈ 10.9 µM) | 7.9 µg/mL | Cytotoxicity [17]: Weak activity
12 | 380 µM | CCCCCCCCCCCCCCOCCOP(=O)([O-])OCC[N+]1(C)CCOCC1 |  | > 10 µg/mL | 6.74 µg/mL (≈ 14.5 µM) | 5.85 µg/mL (≈ 12.6 µM) | > 10 µg/mL | > 10 µg/mL | 10 µg/mL (≈ 21.5 µM) | 8.6 µg/mL | Cytotoxicity [18]: Weak activity
